Reference: ChEMBL document CHEMBL1146519, “Acaricidal activity of tonka bean extracts. Synthesis and structure-activity relationships of bioactive derivatives” (J Nat Prod, 2003)

Each compound was assayed on Dermatophagoides pteronyssinus (assay: Pesticidal activity against Dermatophagoides pteronyssinus after 24 hrs).
Type: functional, organism-based
Method in brief: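 D. pteronyssinus reared on 90% yeast powder/10% beard shavings at 25 °C, 75% RH, dark. Compounds in absolute EtOH dried 24 h on 2 cm2 well bottoms; rims glued. 100 mites per well, 24 h at 25 °C, 75% RH, dark. Dead = no movement when prodded. Abbott-corrected mortality; EC50 by linear regression. Seven 2-fold dilutions, 0.01–0.640 g/m2, triplicate, repeated after one week.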
`O=C(OCc1ccccc1)c1cc2ccccc2oc1=O` showed an EC50 of 0.28 g/m2.
Compound `Cc1ccc2oc(=O)ccc2c1` has an EC50 of 0.04 g/m2.
`O=C(OCc1ccccc1)c1cccc(O)c1` was tested, and the EC50 was 0.495 g/m2.
In the case of `O=C(OCc1ccccc1)c1ccc(O)cc1`, the EC50 is reported as 0.495 g/m2.
`O=Cc1cc(C(=O)OCc2ccccc2)ccc1O` gave an EC50 of 0.242 g/m2.
Work on `O=C(OCc1ccccc1)c1cc(=O)c2ccccc2o1` yielded an EC50 of 0.495 g/m2.
Compound `O=C(OCc1ccccc1)c1ccc2oc(=O)ccc2c1` has an EC50 of 0.495 g/m2.
Compound `O=C(OCc1ccccc1)c1cccc2oc(=O)ccc12` has an EC50 of 0.495 g/m2.
In the case of `O=c1cc(O)c2ccccc2o1` [4-HYDROXYCOUMARINS], the EC50 is reported as > 1.5 g/m2.
Work on `O=C(OCc1ccccc1)c1ccccc1` [BENZYL BENZOATE] yielded an EC50 of 0.025 g/m2.
Compound `O=C(/C=C/c1ccccc1)OCc1ccccc1` [BENZYL CINNAMATE] has an EC50 of 0.18 g/m2.
In the case of `O=C(OCc1ccccc1)c1ccc(=O)oc1` [BENZYL COUMALATE], the EC50 is reported as 0.495 g/m2.
`O=C(OCc1ccccc1)c1ccccc1O` [BENZYL SALICYLATE] was tested, and the EC50 was 0.025 g/m2.
`Oc1ccccc1CCCc1ccccc1` [CHALCANE] gave an EC50 of 0.31 g/m2.
`O=C1CCOc2ccccc21` [CHROMANONE] was tested, and the EC50 was 0.07 g/m2.
With `O=c1ccoc2ccccc12` [CHROMONE] the EC50 was 0.037 g/m2.
Work on `O=c1ccc2ccccc2o1` [COUMARIN] yielded an EC50 of 0.032 g/m2.
`c1ccc(C2CCc3ccccc3O2)cc1` (stereo unspecified) [FLAVANE] was tested, and the EC50 was 0.15 g/m2.
Compound `O=C1CC(c2ccccc2)Oc2ccccc21` (stereo unspecified) [FLAVANONE] has an EC50 of 0.09 g/m2.
`O=c1cc(-c2ccccc2)oc2ccccc12` [FLAVONE] gave an EC50 of 0.5 g/m2.
With `O=c1ccc2ccc(O)cc2o1` [UMBELLIFERONE] the EC50 was > 1.5 g/m2.
